Test results taken from ChEMBL document CHEMBL1140681, “Structure-based design of alpha-amido aldehyde containing gluten peptide analogues as modulators of HLA-DQ2 and transglutaminase 2” (Bioorg Med Chem, 2007).
The source made the active and inactive calls. The rule behind the calls is not given here. Square brackets hold non-standard residues; d marks the D form. Peptide text beside a SMILES is read from it. * marks the point of attachment. 5FAM = O=C1OC2(c3ccc(O)cc3Oc3cc(O)ccc32)c2ccc(C(=O)*)cc21; Orn = NCCC[C@H](N)C(=O)O; Dab = NCC[C@H](N)C(=O)O; Dap = NC[C@H](N)C(=O)O; Glyoxylyl = O=CC(=O)*

Experiments:
[1] = target: T1, Protein-glutamine gamma-glutamyltransferase (Homo sapiens) (UniProt P21980); assay: Inhibition of human recombinant TG2 at 500 uM
T1 sequence (whole entry): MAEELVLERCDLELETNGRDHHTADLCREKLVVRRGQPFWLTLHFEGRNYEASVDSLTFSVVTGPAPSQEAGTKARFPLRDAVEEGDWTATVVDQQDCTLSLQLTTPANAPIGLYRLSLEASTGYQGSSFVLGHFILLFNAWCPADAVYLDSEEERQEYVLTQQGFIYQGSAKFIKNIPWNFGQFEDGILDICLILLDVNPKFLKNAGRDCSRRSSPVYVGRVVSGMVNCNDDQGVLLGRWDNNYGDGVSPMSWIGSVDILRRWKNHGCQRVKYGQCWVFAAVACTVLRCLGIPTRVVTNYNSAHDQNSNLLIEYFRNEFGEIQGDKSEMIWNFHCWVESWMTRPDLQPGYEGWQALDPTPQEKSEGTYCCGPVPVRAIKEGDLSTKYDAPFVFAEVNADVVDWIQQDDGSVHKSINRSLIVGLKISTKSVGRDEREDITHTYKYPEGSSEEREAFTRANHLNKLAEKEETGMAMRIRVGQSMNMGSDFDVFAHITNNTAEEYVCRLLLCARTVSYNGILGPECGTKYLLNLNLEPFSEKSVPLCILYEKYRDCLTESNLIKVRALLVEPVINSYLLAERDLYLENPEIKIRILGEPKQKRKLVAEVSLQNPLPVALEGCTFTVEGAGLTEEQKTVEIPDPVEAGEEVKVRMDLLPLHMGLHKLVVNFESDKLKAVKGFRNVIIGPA

VAVY = assay: Induction of cell proliferation in HLA-DQ2 homozygous B-lymphoblastoid VAVY cells at 10 uM after overnight incubation; type: functional, cell-based; details: Homo sapiens
Procedure, shortened: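 γ-Irradiated (12,000 rads) VAVY cells at 2×10^6 cells/ml pulsed with 10 μM peptide for 2 h or overnight, then washed out by centrifugation (800g, 3 min, 4°C). Re-suspended APCs (1×10^6/ml) co-cultured 48 h with equal volume of P28 TCL1 T cells (1×10^6/ml); [³H]thymidine 1 μCi/well for 18–24 h; proliferation by scintillation counting.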

[2] = Enhancement of antigen presentation in HLA-DQ2 homozygous B-lymphoblastoid VAVY cells; type: functional, cell-based, Homo sapiens
Procedure, shortened: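 VAVY cells γ-irradiated (12,000 rads), pulsed with peptides for 10 h, washed by centrifugation, then co-cultured 1:1 with DQ2-αI-responsive polyclonal T cells for 48 h. [³H]thymidine (1 μCi/well) added for 18–24 h; incorporated radioactivity counted as a measure of surface peptide-DQ2 complexes; EC50 derived from titration.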

[3] = target: T1, Protein-glutamine gamma-glutamyltransferase (Homo sapiens); assay: Inhibition of human recombinant TG2 at 100 uM
[4] = target: T1, Protein-glutamine gamma-glutamyltransferase (Homo sapiens); assay: Inhibition of human recombinant TG2 at 750 uM
[5] = target: T2, Protein-glutamine gamma-glutamyltransferase (Homo sapiens, UniProt P21980); assay: Inhibition of human recombinant TG2
T2 sequence (P21980 whole entry): T1 sequence (whole entry)
Procedure, shortened: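 Continuous spectrophotometric coupled deamidation assay with recombinant human TG2: MOPS buffer pH 7.2 with CaCl2, EDTA, α-ketoglutarate, glutamate dehydrogenase and NADH; Z-Gln-Gly substrate (10–40 mM); reaction started by adding TG2. Velocities from linear regression; Ki by non-linear fitting of velocity vs ZQG to Michaelis-Menten with Vmax fixed at the uninhibited value.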

SMILES | EC50 [2] [nM] | Ki [5] [µM] | further results
CC(C)C[C@H](NC(=O)[C@H](CCCCNC(=O)C=O)NC(=O)[C@@H]1CCCN1C(=O)[C@H](CCC(N)=O)NC(=O)[C@@H]1CCCN1)C(=O)N1CCC[C@H]1C(=O)N[C@@H](Cc1ccccc1)C(=O)O (H-PQPK(Glyoxylyl)LPF-OH) | – | – | Activity [1]: inactive
CC(C)C[C@H](NC(=O)c1ccc2c(c1)C(=O)OC21c2ccc(O)cc2Oc2cc(O)ccc21)C(=O)N[C@@H](CCC(N)=O)C(=O)N1CCC[C@H]1C(=O)N[C@@H](Cc1ccccc1)C(=O)N1CCC[C@H]1C(=O)N[C@@H](CNC(=O)C=O)C(=O)N1CCC[C@H]1C(=O)N[C@@H](CCC(=O)O)C(=O)N[C@@H](CC(C)C)C(=O)N1CCC[C@H]1C(=O)N[C@@H](Cc1ccc(O)cc1)C(=O)O (5FAM-LQPFP[Dap](Glyoxylyl)PELPY-OH) | 1000 | – | Activity (VAVY): Active
CC(=O)NCC[C@H](NC(=O)[C@@H]1CCCN1C(=O)[C@H](CCC(N)=O)NC(=O)[C@@H]1CCCN1C(=O)c1ccc2c(c1)C(=O)OC21c2ccc(O)cc2Oc2cc(O)ccc21)C(=O)N[C@@H](CC(C)C)C(=O)N1CCC[C@H]1C(=O)N[C@@H](Cc1ccccc1)C(=O)O (5FAM-PQP[Dab](Ac)LPF-OH) | – | – | Activity [3]: inactive
CC(C)C[C@H](NC(=O)[C@H](NC(=O)C=O)NC(=O)[C@@H]1CCCN1C(=O)[C@H](CCC(N)=O)NC(=O)[C@@H]1CCCN1)C(=O)N1CCC[C@H]1C(=O)N[C@@H](Cc1ccccc1)C(=O)O | – | – | Activity [4]: inactive
CC(C)C[C@H](NC(=O)c1ccc2c(c1)C(=O)OC21c2ccc(O)cc2Oc2cc(O)ccc21)C(=O)N[C@@H](CCC(N)=O)C(=O)N1CCC[C@H]1C(=O)N[C@@H](Cc1ccccc1)C(=O)N1CCC[C@H]1C(=O)N[C@@H](CCC(N)=O)C(=O)N1CCC[C@H]1C(=O)N[C@@H](CCC(=O)O)C(=O)N[C@@H](CC(C)C)C(=O)N1CCC[C@H]1C(=O)N[C@@H](Cc1ccc(O)cc1)C(=O)O (5FAM-LQPFPQPELPY-OH) | 3300 | – | –

Now from value to compound, other results behind:

EC50 [2] [nM] | Ki [5] [µM] | SMILES | further results
39 | – | CC(C)C[C@H](NC(=O)c1ccc2c(c1)C(=O)OC21c2ccc(O)cc2Oc2cc(O)ccc21)C(=O)N[C@@H](CCC(N)=O)C(=O)N[C@@H](CC(C)C)C(=O)N[C@@H](CCC(N)=O)C(=O)N1CCC[C@H]1C(=O)N[C@@H](Cc1ccccc1)C(=O)N1CCC[C@H]1C(=O)N[C@@H](CNC(=O)C=O)C(=O)N1CCC[C@H]1C(=O)N[C@@H](CCC(=O)O)C(=O)N[C@@H](CC(C)C)C(=O)N1CCC[C@H]1C(=O)N[C@@H](Cc1ccc(O)cc1)C(=O)N1CCC[C@H]1C(=O)N[C@@H](CNC(=O)C=O)C(=O)N1CCC[C@H]1C(=O)N[C@@H](CCC(=O)O)C(=O)N[C@@H](CC(C)C)C(=O)N1CCC[C@H]1C(=O)N[C@@H](Cc1ccc(O)cc1)C(=O)O (5FAM-LQLQPFP[Dap](Glyoxylyl)PELPYP[Dap](Glyoxylyl)PELPY-OH) | –
16 | – | CC(C)C[C@H](NC(=O)c1ccc2c(c1)C(=O)OC21c2ccc(O)cc2Oc2cc(O)ccc21)C(=O)N[C@@H](CCC(N)=O)C(=O)N[C@@H](CC(C)C)C(=O)N[C@@H](CCC(N)=O)C(=O)N1CCC[C@H]1C(=O)N[C@@H](Cc1ccccc1)C(=O)N1CCC[C@H]1C(=O)N[C@@H](CCC(N)=O)C(=O)N1CCC[C@H]1C(=O)N[C@@H](CCC(=O)O)C(=O)N[C@@H](CC(C)C)C(=O)N1CCC[C@H]1C(=O)N[C@@H](Cc1ccc(O)cc1)C(=O)N1CCC[C@H]1C(=O)N[C@@H](CCC(N)=O)C(=O)N1CCC[C@H]1C(=O)N[C@@H](CCC(=O)O)C(=O)N[C@@H](CC(C)C)C(=O)N1CCC[C@H]1C(=O)N[C@@H](Cc1ccc(O)cc1)C(=O)O (5FAM-LQLQPFPQPELPYPQPELPY-OH) | –
– | 40 | CC(C)C[C@H](NC(=O)[C@H](CCNC(=O)C=O)NC(=O)[C@@H]1CCCN1C(=O)[C@H](CCC(N)=O)NC(=O)[C@@H]1CCCN1)C(=O)N1CCC[C@H]1C(=O)N[C@@H](Cc1ccccc1)C(=O)O (H-PQP[Dab](Glyoxylyl)LPF-OH) | –
– | 200 | CC(C)C[C@H](NC(=O)[C@H](CCCNC(=O)C=O)NC(=O)[C@@H]1CCCN1C(=O)[C@H](CCC(N)=O)NC(=O)[C@@H]1CCCN1)C(=O)N1CCC[C@H]1C(=O)N[C@@H](Cc1ccccc1)C(=O)O (H-PQP[Orn](Glyoxylyl)LPF-OH) | –
– | 300 | CC(C)C[C@H](NC(=O)[C@H](CNC(=O)C=O)NC(=O)[C@@H]1CCCN1C(=O)[C@H](CCC(N)=O)NC(=O)[C@@H]1CCCN1)C(=O)N1CCC[C@H]1C(=O)N[C@@H](Cc1ccccc1)C(=O)O (H-PQP[Dap](Glyoxylyl)LPF-OH) | –
